We go through 36 sequences from the EternaBench riboswitch data.

The data set has as its system MS2 coat protein. The experiment in a line: apparent Kd, MS2 coat protein; higher = weaker binding; RNA-MaP array; FMN 200 µM where present. The method in brief:
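In 100 mM Tris-HCl pH 7.5, 80 mM KCl, 4 mM MgCl2, BSA, DTT, yeast tRNA and Tween-20, SNAP-549-labelled MS2 coat protein was titrated from 0.7 or 1.5 nM, doubling to 3 µM, over designs transcribed by stalled E. coli RNA polymerase on Illumina sequencing-chip clusters. This was done first without ligand, then with ligand held constant. After green signal was normalised to red-channel RNA signal and control-cluster median Fmax, the apparent Kd was taken as the median of filtered per-cluster binding-curve fits.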

The mark [1] stands for this setting: designed as: OFF switch for flavin mononucleotide, no ligand.
Where [2] appears, read: ligand present: flavin mononucleotide, designed as: OFF switch for flavin mononucleotide.
[3] abbreviates: designed as: ON switch for flavin mononucleotide, no ligand.
The mark [4] stands for this setting: ligand present: flavin mononucleotide, designed as: ON switch for flavin mononucleotide.

For the sequence “AGCUAGUGAGGAUAUACGAACAUGUCAAAAGACGUGAGGGAACAUGAGGAUCACCCAUGUAGAAGGCACUAGCA”, the “apparent Kd” value reads like this: under setting [1], 38.8 nM; under setting [2], 33 nM.

As to “UCAUUAUAAAUCCAUCAUAACUACAUGAGGAUCACCCAUGUGCAGGAUAUCGAUUAUUUUACUAACGAGAAGGGCAAAUACAGA”, the “apparent Kd” value came out at 37.5 nM under setting [1] and 72.4 nM under setting [2].

In the case of “GCCUUAUCCGUCAGGAUAUACAGUUGUUAGUUGUUGUAGAAGGGACAUGAGGAUCACCCAUGUACAUUACAUUG”, the “apparent Kd” value was found to be 21.2 nM under setting [1] and 22.6 nM under setting [2].

For the sequence “CCUCUACAUGAGGAUCACCCAUGUGAGGAUAUGCGAGGCACGCCCGAUGGGCGCGCCGGUAGAAGGCAUGUGGU”, the “apparent Kd” value by setting is: under setting [1], 23.6 nM; under setting [2], 49.4 nM.

Consider “GUCAGCUCGUGAGGAUAUACAACACCGCUUCGGCAGUGUAUUAAGAUCACAUGAGGAUCACCCAUGUAGAAGGCACGAGCUGAU”, for which the “apparent Kd” value reads like this: under setting [1], 12.9 nM; under setting [2], 255 nM.

As for “GGACCGCGCAGAGUUGACGGUCGGCAGGAUAUGACAUGAGGAUCACCCAUGUGAACUCCAUUGGGUCAGAAGGGCCACGACGAA”, the “apparent Kd” value runs as follows: under setting [1], 21.1 nM; under setting [2], 77.3 nM.

For the sequence “UUAAUUUAGUGAUAUUAUGACAUUAGAAGGCUGUACAUGUUGAUACAUGAGGAUCACCCAUGUAUAGAGGAUAUAGACAAUUUU”, the “apparent Kd” value worked out at 39.8 nM under setting [1] and 93.8 nM under setting [2].

As for “GGGAGUGGAGGGAAUAACAUGAGGAUCACCCAUGUAUGGGAGAGAAGGCAGGUCGGAGGGCGAUCUGAGGAUAUUUAGACUCCU”, the “apparent Kd” value by setting is: under setting [3], 12.5 nM; under setting [4], 10.3 nM.

Take “CAAUUUUGGAGUUCGUAUCGAUACAUGAGGAUCACCCAUGUAAAGGAUAUGAUCUAGUUUUUAGAUCAGAAGGUUACAUAGGCG”: the “apparent Kd” value runs as follows: under setting [1], 54.9 nM; under setting [2], 25.8 nM.

Take “AUACAUGAGGAUCACCCAUGUCGCAGGUUAAGGCCCAAACCGAGAAGGGAUUCGGUCAAGCCUAAUCAGGAUAUCGGUGGAGCC”: the “apparent Kd” value runs as follows: under setting [3], 93.4 nM; under setting [4], 62.1 nM.

As to “CCCUCACAUGAGGAUCACCCAUGUUAGGAUAUCCACCGUUGAUGGUGCCGAAUCGGUAGGAGAAGGAACAUACA”, the “apparent Kd” value runs as follows: under setting [1], 23.2 nM; under setting [2], 54.6 nM.

For the sequence “ACGUAUCAUGUAGGAUAUGACCCAGGAAAUUGGUCAGAAGGACAUGAGGAUCACCCAUGUAGAGUAUGUUAGGAUGACGUAUGC”, the “apparent Kd” value turned out to be 115 nM under setting [1] and 165 nM under setting [2].

On to “UCCCGUGUGGAAGGAUAUAGGACGAGGUGGGACAUGAGGAUCACCCAUGUGCUAGAAGGUCCGCAGCCGAUUGGCUUUUACGUG”, for which the “apparent Kd” value runs as follows: under setting [1], 9.2 nM; under setting [2], 28.1 nM.

As to “UCAUGAUGGAAGAAGGGAGUCGUGCAUGACAACUCAGGAUAUUUCACAUGAGGAUCACCCAUGUCGAAGUAACAAUGUUGAUCA”, the “apparent Kd” value reads like this: under setting [1], 16.2 nM; under setting [2], 56.6 nM.

For the sequence “AGAUAGAUAGCGAUAUGAUCGAGAGAUCAUGUCGCUAAAUUUAGAAGGACAUGAGGAUCACCCAUGUAGGAUAUGGGUAUAGAA”, the “apparent Kd” value was found to be 404 nM under setting [3] and 149 nM under setting [4].

In the case of “CUGCGGUCAGGAUAUGCAUGGCGGGACUUGCGUCGUGGCGUGGAGAAGGGACAUGAGGAUCACCCAUGUGGAGA”, the “apparent Kd” value reads like this: under setting [1], 67.9 nM; under setting [2], 42.3 nM.

For the sequence “GCGUAUAUAUGUUUUAUUUAACAGUCAGAAGGUGAUAAUACGACAUGAGGAUCACCCAUGUAAUUCAAGGAUAUGAUCUUACGC”, the “apparent Kd” value is, setting by setting: under setting [3], 117 nM; under setting [4], 20.1 nM.

Consider “GACAUUGGCAAGAAGGCAAACAUGAGGAUCACCCAUGUUCUGCAUGUAUAUUGAGGAUAUUGCCAAUGUAUGUGGAUCACCCAA”, for which the “apparent Kd” value is 6.36 nM under setting [1] and 23.3 nM under setting [2].

Consider “CCCAAACUUGGGCUUGGUGGUGCAUAGGAUAUGCUUGAACAUGAGGAUCACCCAUGUACAACUGUGCAGAAGGGUGCAGGGCAA”, for which the “apparent Kd” value runs as follows: under setting [3], 40.9 nM; under setting [4], 18.6 nM.

Turning to “CGUAGGUAGCUGGAGGAUAUUCGAGUGGUAACAUGAGGAUCACCCAUGUGGUGAGAGGAACAUGAGGAGAAGGCUAGCUGCCUGC”, the “apparent Kd” value reads like this: under setting [3], 1290 nM; under setting [4], 1530 nM.

With “UUACUAUCACAGAAGGGUGGAUAGUAUAUAGACGCAGGAUAUGUGACAUGAGGAUCACCCAUGUUUCACCGGCAUGAGGAUCAA”, the “apparent Kd” value under setting [1] was 11.4 nM and the “apparent Kd” value under setting [2] came to 15.3 nM.

For “UAAAAGAAAGUAAGGAUAUCUAAAUUGGAAAAGAGAGAGAAGGUACAUGAGGAUCACCCAUGUAGGGUAUCCGG”, the “apparent Kd” value runs as follows: under setting [1], 52.1 nM; under setting [2], 72.8 nM.

“UUAUUUUUACAGAAGGUUUAAUAAUAUAUAUGAGAAGGAUAUGUAACAUGAGGAUCACCCAUGUUUCACCUAUAUGAGGAUCAU”: the “apparent Kd” value runs as follows: under setting [1], 7.26 nM; under setting [2], 6.11 nM.

“GUAGCAUACCGAGGAUAUUCAUACAAUAAAUAGACAUGAGGAUCACCCAUGUGGCGAAAGCCUUGGGAGAAGGCGGAAUGCUAC”: the “apparent Kd” value reads like this: under setting [3], 451 nM; under setting [4], 37.6 nM.

For the sequence “GCGUGGUUCUAGAAGGUGCUAGCGAUAAGCUAGCAAGGAUAUAGACAUGAGGAUCACCCAUGUCUAAGAGAAAUAGACACACGC”, the “apparent Kd” value stood at 4.56 nM under setting [1] and 5.09 nM under setting [2].

Take “UCCUGGCGAGGAUAUACAAAGUUUUUUACGUUUUGUUACGAACAUGAGGAUCACCCAUGUAGAAGGUGCUACUG”: the “apparent Kd” value stood at 78 nM under setting [1] and 67.3 nM under setting [2].

In the case of “ACUAUACGAGGAUAUACUGUCGGGCCUCGGACAUAAAUAAGACAUGAGGAUCACCCAUGUAGAAGGCGUUUACU”, the “apparent Kd” value reads like this: under setting [1], 25.6 nM; under setting [2], 46 nM.

Take “AAGAAGUCAGGAUAUGCUAAAGAAAUAAAAAGAAAGAAAGAACAUGAGGAUCACCCAUGUAGAAGGGACAAGAA”: the “apparent Kd” value by setting is: under setting [1], 42.9 nM; under setting [2], 40.6 nM.

Consider “AUCGGUCCGUAGAAGGGUGACAUGAGGAUCACCCAUGUGCCGUGUGCGUUUAUGCCUCCACGGCCACAGGAUAUACGGAGUUGA”, for which the “apparent Kd” value is, setting by setting: under setting [3], 28.2 nM; under setting [4], 19.1 nM.

Consider “GCGUUUUAUGCAGGAUAUUGUAAUUUAUUACUACAAGAAGGGCAAUACAUGAGGAUCACCCAUGUCAGCAUGGUAUUAAAGUUC”, for which the “apparent Kd” value amounted to 37.6 nM under setting [1] and 42.8 nM under setting [2].

Consider “CGAUAUGAUAGAGGAUAUGUUUAACAUGAGGAUCACCCAUGUGACAUGGGAUUAAUAUAUAACUUACAGAAGGCUAUUCAAUCG”, for which the “apparent Kd” value reads like this: under setting [1], 34.4 nM; under setting [2], 52.4 nM.

On to “GCAGUAAAUAAAUGCACAUGAGGAUCACCCAUGUGGGAGGCACAGGAUAUCGCAUCAUAGCGGUGCGAGAAGGGUGAUAAUCUC”, for which the “apparent Kd” value was 346 nM under setting [3] and 72.3 nM under setting [4].

For “GCACUUACGUUAGGAUAUGGAUCGGAAAACGAUCCAGAAGGAAUAUGGGAACAUGAGGAUCACCCAUGUUCCGCAGACAAGUGC”, the “apparent Kd” value by setting is: under setting [3], 96.5 nM; under setting [4], 39 nM.

Consider “AACGAGGCAGGAUAUACAUGAGGAUCACCCAUGUGCUUGCAUGGCGUGGGAAGUCAACGUAGAAGGGCCAUGCC”, for which the “apparent Kd” value under setting [1] stood at 75.7 nM and the “apparent Kd” value under setting [2] was 89.4 nM.

“GCUCUCGGAGGAUAUGUGCCGAGUGACAUGAGGAUCACCCAUGUAUUUCUCCUGUAAUCUACAGAAGGCCGAGGCG”: the “apparent Kd” value under setting [1] amounted to 161 nM and the “apparent Kd” value under setting [2] came to 23.9 nM.

For the sequence “CAGCGAUAGCUGAAUGGUACAUGGGAGGAUAUGGGUUGAUACAUGAGGAUCACCCAUGUUUAAUACUAGAAGGCCCAUGUACCU”, the “apparent Kd” value reads like this: under setting [3], 316 nM; under setting [4], 11 nM.

One may read the apparent Kd as a dissociation constant that holds for the conditions of the assay.
